Test results published in ChEMBL document CHEMBL2034980, “N⁴-Phenyl-substituted 2-acetylpyridine thiosemicarbazones: cytotoxicity against human tumor cells, structure-activity relationship studies and investigation on the mechanism of action” (Bioorg Med Chem, 2012).
Active and inactive are the calls of the source. The calls are words filed in the database; no cut-off is given here.

Key:
[1] = Haemolytic activity in human RBC after 1 hr by photometry; type: ADME, cell-based; conditions: Erythrocyte
Method in brief: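 Human EDTA blood was spun at 700xg for 10 min and the erythrocytes washed three times in cold PBS pH 7.4, then resuspended in it. Cells were incubated with varying compound concentrations for 1 h at 37 °C with shaking. After centrifugation, released haemoglobin was read at 540 nm to give the IC50. Mean ± SD, n = 4.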

[2] = test system: MCF7; experiment: Induction of apoptosis in human MCF7 cells assessed as membrane blebbing at 1 uM after 48 hrs by DAPI staining; type: functional, cell-based
[3] = test system: MCF7; experiment: Induction of apoptosis in human MCF7 cells assessed as cell shrinkage at 1 uM after 48 hrs by DAPI staining; type: functional, cell-based
[4] = test system: T98G; experiment: Induction of apoptosis in human T98G cells assessed as cell shrinkage at 1 uM after 48 hrs by DAPI staining; type: functional, cell-based
[5] = test system: T98G; experiment: Induction of apoptosis in human T98G cells assessed as DNA fragmentation at 1 uM after 48 hrs by DAPI staining; type: functional, cell-based
Method in brief: (§1)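 Cells were treated at 1 μM for 48 h, washed in PBS and fixed in 70% methanol for 30 min at room temperature. They were stained with 0.4 μg mL⁻¹ DAPI for 1 h in the dark, and nuclear condensation and fragmentation were scored by fluorescence microscopy (385–410 nm).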

[6] = test system: MCF7; experiment: Induction of apoptosis in human MCF7 cells assessed as appearance of autophagolysosomes at 1 uM after 48 hrs by acridine orange/ethidium bromide staining-based microscopy; type: functional, cell-based
Method in brief: (§2)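 After 48 h at 1 μM, cells were incubated for 15 min in serum-free medium containing 1 μg mL⁻¹ acridine orange and 1 μg mL⁻¹ ethidium bromide. The medium was removed and cells imaged by inverted fluorescence microscopy (530–650 nm). Green/orange nuclear patterns and acidic cytoplasmic vacuoles were scored.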

[7] = test system: T98G; experiment: Induction of apoptosis in human T98G cells assessed as appearance of autophagolysosomes at 1 uM after 48 hrs by acridine orange/ethidium bromide staining-based microscopy; type: functional, cell-based; method in brief: as §2
[8] = test system: U-87MG ATCC; experiment: Induction of apoptosis in human U87 cells assessed as appearance of autophagolysosomes at 1 uM after 48 hrs by acridine orange/ethidium bromide staining-based microscopy; type: functional, cell-based; method in brief: as §2
[9] = test system: U-87MG ATCC; experiment: Induction of apoptosis in human U87 cells assessed as membrane blebbing at 1 uM after 48 hrs by DAPI staining; type: functional, cell-based
[10] = test system: MCF7; experiment: Induction of apoptosis in human MCF7 cells assessed as DNA fragmentation at 1 uM after 48 hrs by DAPI staining; type: functional, cell-based; method in brief: as §1
[11] = test system: U-87MG ATCC; experiment: Induction of apoptosis in human U87 cells assessed as DNA fragmentation at 1 uM after 48 hrs by DAPI staining; type: functional, cell-based; method in brief: as §1
[12] = test system: T98G; experiment: Induction of apoptosis in human T98G cells assessed as chromatin condensation at 1 uM after 48 hrs by DAPI staining; type: functional, cell-based; method in brief: as §1
[13] = test system: U-87MG ATCC; experiment: Induction of apoptosis in human U87 cells assessed as cell shrinkage at 1 uM after 48 hrs by DAPI staining; type: functional, cell-based
[14] = test system: MCF7; experiment: Cytotoxicity against human MCF7 cells after 48 hrs by MTT assay; type: functional, cell-based; conditions: for IC50: MCF7, 48 h, read-out: IC50
Method in brief: (§3)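 MTT assay. Cells were grown in DMEM with 10% FBS and penicillin/streptomycin at 37 °C under 5% CO2, seeded at 1–2×10^3 cells/well and treated 12 h later with 1×10^-12 to 1×10^-5 M ([…] from DMSO stock, final DMSO <0.5%) for 48 h. MTT was added at 0.5 mg mL⁻¹, formazan dissolved in DMSO and read at 570 nm. IC50 is the concentration giving 50% cytotoxicity. Quadruplicates, ≥3 independent experiments.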

[15] = test system: MCF7; experiment: Induction of apoptosis in human MCF7 cells assessed as chromatin condensation at 1 uM after 48 hrs by acridine orange/ethidium bromide staining-based microscopy; type: functional, cell-based; method in brief: as §2
[16] = test system: U-87MG ATCC; experiment: Induction of apoptosis in human U87 cells assessed as chromatin condensation at 1 uM after 48 hrs by acridine orange/ethidium bromide staining-based microscopy; type: functional, cell-based; method in brief: as §2
[17] = test system: MCF7; experiment: Induction of apoptosis in human MCF7 cells assessed as irregularities in cellular shape at 1 uM after 48 hrs by DAPI staining; type: functional, cell-based
[18] = test system: U-87MG ATCC; experiment: Induction of apoptosis in human U87 cells assessed as chromatin condensation at 1 uM after 48 hrs by DAPI staining; type: functional, cell-based; method in brief: as §1
[19] = test system: U-87MG ATCC; experiment: Induction of apoptosis in human U87 cells assessed as irregularities in cellular shape at 1 uM after 48 hrs by DAPI staining; type: functional, cell-based
[20] = test system: U-87MG ATCC; experiment: (§4) Cytotoxicity against human U87 cells expressing wild-type p53 after 48 hrs by MTT assay; type: functional, cell-based; method in brief: as §3
[21] = as §4; type: functional, cell-based, U-87MG ATCC; conditions: U-87 MG, read-out: IC50; method in brief: as §3
[22] = test system: T98G; experiment: Induction of apoptosis in human T98G cells assessed as chromatin condensation at 1 uM after 48 hrs by acridine orange/ethidium bromide staining-based microscopy; type: functional, cell-based; method in brief: as §2
[23] = test system: T98G; experiment: Induction of apoptosis in human T98G cells assessed as membrane blebbing at 1 uM after 48 hrs […]; type: functional, cell-based
[24] = test system: T98G; experiment: Cytotoxicity against human T98G cells expressing mutant p53 after 48 hrs by MTT assay; type: functional, cell-based; conditions: for IC50: read-out: IC50; method in brief: as §3
[25] = test system: MCF7; experiment: Induction of apoptosis in human MCF7 cells assessed as chromatin condensation at 1 uM after 48 hrs by DAPI staining; type: functional, cell-based; method in brief: as §1
[26] = test system: T98G; experiment: Induction of apoptosis in human T98G cells assessed as irregularities in cellular shape at 1 uM after 48 hrs by DAPI staining; type: functional, cell-based

| Structure (SMILES) | IC50 [1] | Activity [2] | Activity [3] | Activity [4] | Activity [5] | Activity [6] | Activity [7] | Activity [8] | Activity [9] | Activity [10] | Activity [11] | Activity [12] | Activity [13] | Activity [14] | IC50 [14] | Activity [15] | Activity [16] | Activity [17] | Activity [18] | Activity [19] | further results |
| --- | --- | --- | --- | --- | --- | --- | --- | --- | --- | --- | --- | --- | --- | --- | --- | --- | --- | --- | --- | --- | --- |
| CC(=NNC(=S)Nc1cccc(Cl)c1)c1ccccn1 (mixture of isomers) | > 10000 nM | Active | Active | Active | Active | Active | Active | Active | Active | Active | Active | Active | Active | Dose-dependent effect | 24 nM | Active | Active | Active | Active | Active | Activity [20]: Dose-dependent effect; IC50 [21]: 31 nM; Activity [22]: Active; Activity [23]: Active; Activity [24]: Dose-dependent effect; IC50 [24]: 1 nM; Activity [25]: Active; Activity [26]: Active |
| CC(=NNC(=S)Nc1ccccc1F)c1ccccn1 (mixture of isomers) | > 10000 nM | Active | Active | Active | Active | Active | Active | Active | Active | Active | Active | Active | Active | Dose-dependent effect | 0.39 nM | Active | Active | Active | Active | Active | Activity [20]: Dose-dependent effect; IC50 [21]: 5 nM; Activity [22]: Active; Activity [23]: Active; Activity [24]: Dose-dependent effect; IC50 [24]: 3.1 nM; Activity [25]: Active; Activity [26]: Active |
| CC(=NNC(=S)Nc1cccc(F)c1)c1ccccn1 (mixture of isomers) | > 10000 nM | Active | Active | Active | Active | Active | Active | Active | Active | Active | Active | Active | Active | Dose-dependent effect | 9 nM | Active | Active | Active | Active | Active | Activity [20]: Dose-dependent effect; IC50 [21]: 18 nM; Activity [22]: Active; Activity [23]: Active; Activity [24]: Dose-dependent effect; IC50 [24]: 12 nM; Activity [25]: Active; Activity [26]: Active |
| CC(=NNC(=S)Nc1ccc(F)cc1)c1ccccn1 (mixture of isomers) | > 10000 nM | Active | Active | Active | Active | Active | Active | Active | Active | Active | Active | Active | Active | Dose-dependent effect | 1.2 nM | Active | Active | Active | Active | Active | Activity [20]: Dose-dependent effect; IC50 [21]: 10 nM; Activity [22]: Active; Activity [23]: Active; Activity [24]: Dose-dependent effect; IC50 [24]: 17 nM; Activity [25]: Active; Activity [26]: Active |
| CC(=NNC(S)=Nc1ccccc1Cl)c1ccccn1 (mixture of isomers) | > 10000 nM | Active | Active | Active | Active | Active | Active | Active | Active | Active | Active | Active | Active | Dose-dependent effect | 0.16 nM | Active | Active | Active | Active | Active | Activity [20]: Dose-dependent effect; IC50 [21]: 2.6 nM; Activity [22]: Active; Activity [23]: Active; Activity [24]: Dose-dependent effect; IC50 [24]: 1.1 nM; Activity [25]: Active; Activity [26]: Active |
